Measured values from the EternaBench riboswitch data.

Tested on: MS2 coat protein
Assay: apparent Kd, MS2 coat protein; higher = weaker binding; RNA-MaP array; FMN 200 µM where present
Outline: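 Stalled E. coli RNA polymerase transcribed each design on Illumina sequencing-chip clusters. The clusters were titrated with SNAP-549-labelled MS2 coat protein, starting at 0.7 or 1.5 nM and doubling up to 3 µM, first without ligand and then with constant ligand, in 100 mM Tris-HCl pH 7.5, 80 mM KCl, 4 mM MgCl2, BSA, DTT, yeast tRNA and Tween-20. Green signal was normalised to red-channel RNA signal and to the control-cluster median Fmax. The apparent Kd is the median of filtered binding-curve fits made for each cluster.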

[1] = designed as: OFF switch for flavin mononucleotide, no ligand
[2] = ligand present: flavin mononucleotide, designed as: OFF switch for flavin mononucleotide
[3] = designed as: ON switch for flavin mononucleotide, no ligand
[4] = ligand present: flavin mononucleotide, designed as: ON switch for flavin mononucleotide

| Sequence | apparent Kd [1] | apparent Kd [2] | apparent Kd [3] | apparent Kd [4] |
| --- | --- | --- | --- | --- |
| AGAAACUACGAGAAGGACAUAUGGUACUUCAGAUACAUGAGGAUCACCCAUGUAGGAUAUCGUAGUUUCAGGAUCGUGAGAUCA | 9.58 nM | 42.6 nM |  |  |
| GUGCCUUGGGAGAAGGUUAUGUGCAAAGCAUUUAAAGGAUAUUCAUACCGGAAACGGACAUGAGGAUCACCCAUGUGGCACAAA |  |  | 621 nM | 150 nM |
| UCACGGGACUAAGGAUAUACAUGAACUAUUAUUGUAGAAGGUAGAAUGUUAGAUUAUACACUAAACAUGAGGAUCACCCAUGUU | 21.1 nM | 19.6 nM |  |  |
| CUUUUGUGAGGAUAUCAGUAGUAAAUAAAUAAAAUUACUACUGAGAAGGCACAUGAGGAUCACCCAUGUUCCUC | 41.2 nM | 305 nM |  |  |
| AGAACACAUGAGGAUCACCCAUGUGAGGAUAUCGAUGUCCCAGGGCGGGUGCGGGACUCGAGAAGGCACUUGGA | 41.9 nM | 88 nM |  |  |
| GGUACCAUUACAGGAUAUGCUUUCCUUUGGAAAGCAGAAGGGUGUAACAUGAGGAUCACCCAUGUGGUGCCAGGGCGUGAGCCC |  |  | 659 nM | 182 nM |
| AUUAUUGACAUAGGAUAUUGUUACAUGAGGAUCACCCAUGUUAUUUGGGAACUAGGAAUAUUUUACAAGAAGGAUGUUGUUACA |  |  | 101 nM | 81.3 nM |
| UUAUAAAGUGUGAGGAUAUGCUGGUCCUUGGAUCAGCAGAAGGCACAUGAGGAUCACCCAUGUAAUAUAUUUUU | 89.8 nM | 309 nM |  |  |
| GUUUUUCCUCAUGUACAUGAGGAACAUGAGGAUCACCCAUGUAGAAGGAUUUCCCUUAAAUUAAGAUAGGAUAUACAUAUAUUU | 102 nM | 59.3 nM |  |  |
| GGAUGAGAAACUCAUCCAUAACGAACAUGAGGAUCACCCAUGUAGGAUAUGCUACUCAAAGAGUAGCAGAAGGACAUGUGUCUU | 29.6 nM | 144 nM |  |  |
| CAGUAGAUCCGAGGAUAUACAAUCCGGAAACGGUACAUGAGGAUCACCCAUGUAGAAGGCGGAUCUACAGGUACUAAAGUACCG | 6.37 nM | 9.59 nM |  |  |
| UGGUCAUCAUCAGGAUAUUAACGUGGGCUACUUUAAGAAGGGAUAGUGGGAGAGGAUGUGAAACAUGAGGAUCACCCAUGUUGU |  |  | 15.7 nM | 12.3 nM |
| GUGGUCAGACAUGAGGAUCACCCAUGUGGAAUAAAUAAGGAGAAGGAUAUUAAAUAUAGGAUAUAUAAGAAGGUCUGGUUGGUG |  |  | 86.8 nM | 95.8 nM |
| GCCUAACAUGAGGAUCACCCAUGUAGUGGGUUGUUAGGAUAUGGGCGGCGUAACGCUGCACCAGAAGGAAUAGAAG |  |  | 865 nM | 504 nM |
| UUCAACGAUGAAGGAUAUCUAUGUCCAACAUGAGGAUCACCCAUGUUGAGGAUUACCUAUGUGUAGGAGAAGGUCAAUUUGACU |  |  | 7.01 nM | 6.51 nM |
| GUACUUGUGCAGAAGGGCAUUGAAUUAGGUUUUUAGGUUGAUCAGAAAUGCAGGAUAUGUUAAACAUGAGGAUCACCCAUGUAC |  |  | 66.3 nM | 13.7 nM |
| GUCAGCUCGUGAGGAUAUACAACACUGCUUCGGCAGGGUAUUAAGAUCACAUGAGGAUCACCCAUGUAGAAGGCACGAGCUGAU | 12.7 nM | 173 nM |  |  |
| AUCAGCUCGUCAGGAUAUACGUCAUUGCGUCAGCAGUGUGGUAAGAUCACAUGAGGAUCACCCAUGUAGAAGGGACGAGCUGAU | 13.9 nM | 286 nM |  |  |
| GCGAUUUUGUAAGGAUAUACACGAGUUUUAAGUGUAGAAGGUACUUACAUGAGGAUCACCCAUGUAUAAAUGUAUAAUAGUCGC |  |  | 9.11 nM | 7.51 nM |
| AAAAUGUAAGGAUAUGCUGCUCGUCACUUGCGUGAUGAGUAGCAGAAGGUACAUGAGGAUCACCCAUGUAAAGA | 32.7 nM | 45.8 nM |  |  |
| GUGCUCGUGUGAGGAUAUGCUUCCGUUUCGGCUGCAGAAGGUACUAUUAUACAUGAGGAUCACCCAUGUCUCUUUUCUUCGGUG |  |  | 33.1 nM | 33.7 nM |
| GGGCCGUAGUAGAAGGGAUAUACGAUAGGUAUAUCAGGAUAUACAUGAGGAUCACCCAUGUUCUAACAGUGAUGGUCCUCCCUA | 173 nM | 374 nM |  |  |
| AAUUAUAUACAGAAGGAGUUAAAAGGAGUAUUACUAGGAUAUGUUCACAUGAGGAUCACCCAUGUCAUAUUGGGAUUUAUUUUU | 27.2 nM | 25.7 nM |  |  |
| GUGGUCAGACAUGAGGAUCACCCAUGUGGAAUAAAUAAGGAGAAGGAUAUCGAAUAUAGGAUAUACGAGAAGGUCUGGUUGGUG |  |  | 77.3 nM | 83.1 nM |
| GGAGUGUGAGGAUAUAUGGUGAAGGUGAAGAGAGAGGAGGAGUAGAAGGUACAUGAGGAUCACCCAUGUUUAGG | 47 nM | 41.3 nM |  |  |
| GCUAUGUCAGGAUAUUGAUCGUGAUCGGAAAUGAUCGUGAUCGAGAAGGGACAUGAGGAUCACCCAUGUGUAGU | 166 nM | 492 nM |  |  |
| ACAUGAGAGAUAGGAUAUCUUGUACCUACAUGUGACAUGAGGAUCACCCAUGUGGUAAGUAUGAGGGAGAAGGGUCAGAUAUGU |  |  | 57.9 nM | 55.9 nM |
| GUGCGGAACCUAGGAUAUCCGGCAUGGACAGGUGGUAAGUCUCCCACAUGAGGAUCACCCAUGUAGGAGAAGGAGGAUCACGGA | 6.46 nM | 6.07 nM |  |  |
